The text below walks through data of ChEMBL document CHEMBL3525937, “Drug efflux transporter multidrug resistance-associated protein 5 affects sensitivity of pancreatic cancer cell lines to the nucleoside anticancer drug 5-fluorouracil” (Drug Metab Dispos, 2011).

A word on the IC50: it is the concentration that inhibits the measured activity by half.

For data set [1], the target named is T1, ATP-binding cassette sub-family C member 5 (Homo sapiens, UniProt O15440). The data set is described as follows: Activity at MRP5 in human Colo-357 cells assessed as decrease of drug accumulation after 2 hrs relative to wild type cells. The settings on record: colo357, 2 h. Further details: scale not given: the % may be the effect or the level left. The class given is ADME, cell-based. A digest of the protocol:
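Stably transfected Colo-357 (pcDNA3.1/hygro-MRP5 vs empty vector, hygromycin B selected), subconfluent, seeded in triplicate, grown overnight, then incubated at 37°C with 7.6 M [14C]5-FU (0.4 Ci/ml, 52 mCi/mmol) for timed intervals. Washed with ice-cold PBS, lysed in 0.2% SDS, scintillation counted, normalised to protein.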

In data set [2] the test system is MRP5. Kind of data set: Induction of MRP5 expression in human MRP5 vector transfected Colo-357 cells by RT-PCR analysis relative to control. In kind it is cell-based, COLO357. The conditions noted are these: Colo-357 cells transfected with human MRP5 vector, read-out: FC. A digest of the protocol: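 Colo-357 cells were transfected with pcDNA3.1/hygro-MRP5 or empty vector, split after 48 h and selected in hygromycin B. MRP5 mRNA was measured by quantitative real-time RT-PCR (20 ng cDNA) relative to the vector-only clone.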

Data set [3] can be described thus: Cytotoxicity against human MRP5 knockdown Patu-02 cells assessed as increase of cell death at 100 uM after 48 hrs using propidium iodide staining by cytofluorometric analysis. The class given is functional. An outline of the steps: (§1)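 Patu-02 cells stably transfected with an MRP5 siRNA expression vector or empty vector (hygromycin B selected, single-cell cloned, RT-PCR screened) were exposed to 5-FU (3.3–100 M) for 48 h. Cell death was measured as PI uptake (2 g/ml, 5 min, 4°C, dark) by flow cytometry on 10,000 gated cells. Three assays were run in triplicate.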

A further data set has as its system COLO357. Kind of data set: Cytotoxicity against human Colo-357 cells expressing MRP5 assessed as cell killing after 48 hrs using propidium iodide staining by cytofluorometric analysis. In kind it is functional, cell-based. An outline of the steps: (§2)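 Colo-357 cells stably transfected with pcDNA3.1/hygro-MRP5 or empty vector were cultured with 5-FU (1–33 M) for 48 h. Cells were harvested, stained with 2 g/ml propidium iodide in PBS for 5 min at 4°C in the dark, and PI uptake was read by flow cytometry (10,000 cells, debris gated out). Values are the percentage of dead cells from three assays in triplicate.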

A short description of data set [4]: Cytotoxicity against human MRP5 knockdown Patu-02 cells assessed as increase of cell death at 33 uM after 48 hrs using propidium iodide staining by cytofluorometric analysis. In kind it is functional. An outline of the steps: as §1
The nature of data set [5]: Cytotoxicity against human Colo-357 cells by crystal violet staining. In kind it is functional, cell-based. The conditions noted are these: COLO357. An outline of the steps: (§3)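 Cells plated at 5000–10,000 per well and left 24 h, then exposed to drug in medium for the set time at 37°C, 5% CO2. Washed with PBS, fixed 15 min in 4% paraformaldehyde and stained 5 min with 0.5% crystal violet in methanol. Lysed in 1% SDS, OD read at 570 nm with untreated cells as 100%. IC50 fitted by nonlinear sigmoidal regression over at least five concentrations, each in triplicate; three independent experiments.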

Data set [6] addresses T1, ATP-binding cassette sub-family C member 5. Kind of data set: Activity at MRP5 in human Colo-357 cells assessed as increase of drug efflux after 60 mins relative to wild type cells. The class given is ADME, cell-based. The settings on record: colo357, 1 h. A digest of the protocol: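 Transfected Colo-357 cells seeded in triplicate were preloaded 2 h with [14C]5-FU in energy-depletion medium (glucose-free, pyruvate-free, sodium azide). After two washes, medium was switched to ordinary drug-free growth medium, and medium radioactivity was sampled at time points over 60 min. Results are expressed as released radioactivity relative to radioactivity accumulated during loading.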

A short description of data set [7]: Cytotoxicity against human Patu-02 cells assessed as increase of cell death at 100 uM after 48 hrs using propidium iodide staining by cytofluorometric analysis. The class given is functional. A digest of the protocol: as §1
The nature of data set [8]: Cytotoxicity against human Patu-T cells by crystal violet staining. In kind it is functional, cell-based. The conditions noted are these: PaTu 8988t. An outline of the steps:
as §3

A short description of data set [9]: Cytotoxicity against human Patu-02 cells assessed as increase of cell death at 33 uM after 48 hrs using propidium iodide staining by cytofluorometric analysis. The class given is functional. An outline of the steps:
as §1

The nature of data set [10]: Cytotoxicity against human Colo-357 cells expressing MRP5 assessed as cell killing at 3 uM after 48 hrs using propidium iodide staining by cytofluorometric analysis. In kind it is functional, COLO357. A digest of the protocol: as §2
The nature of data set [11]: Cytotoxicity against human Patu-02 cells assessed as increase of cell death at 10 uM after 48 hrs using propidium iodide staining by cytofluorometric analysis. The class given is functional. A digest of the protocol: as §1
Data set [12] is described as follows: Cytotoxicity against human Colo-357 cells assessed as cell killing at 1 uM after 48 hrs using propidium iodide staining by cytofluorometric analysis. In kind it is functional, COLO357. An outline of the steps: as §2
The nature of data set [13]: Induction of BCRP expression in human Patu-T cells after 6 months by RT-PCR analysis relative to control. The class given is ADME, cell-based. The settings on record: patu 8988t, 4383 h. An outline of the steps:
(§4)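 Patu-8988T cells were cultured 6 months with increasing 5-FU, then kept at least 1 week drug-free. Transcripts were quantified by real-time RT-PCR on 20 ng cDNA with a Tris/KCl/MgCl2 platinum Taq master mix and ROX reference. Expression is reported relative to untreated parental Patu-T cells.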

Data set [14] in a line: Cytotoxicity against human T3M4 cells by crystal violet staining. In kind it is functional, cell-based. An outline of the steps: as §3
The nature of data set [15]: Cytotoxicity against human 5-FU-resistant Patu-T cells by crystal violet staining. The class given is functional, cell-based. The conditions noted are these: PaTu 8988t. An outline of the steps:
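Patu-8988T subclones were selected with rising 5-FU over 6 months, then kept drug-free at least 1 week. Cells were plated at 5000–10,000/well, left 24 h, then drug-exposed. They were fixed in 4% paraformaldehyde, stained with 0.5% crystal violet in methanol, lysed in 1% SDS, and read at OD 570 nm against untreated cells (100%). At least five concentrations were tested in triplicate, and IC50 was obtained by sigmoidal nonlinear regression.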

A short description of data set [16]: Cytotoxicity against human MRP5 knockdown Patu-02 cells assessed as increase of cell death at 3.3 uM after 48 hrs using propidium iodide staining by cytofluorometric analysis. In kind it is functional. A digest of the protocol:
as §1

A short description of data set [17]: Cytotoxicity against human Colo-357 cells assessed as cell killing at 33 uM after 48 hrs using propidium iodide staining by cytofluorometric analysis. The class given is functional, COLO357. An outline of the steps:
as §2

Data set [18] can be described thus: Cytotoxicity against human Colo-357 cells expressing MRP5 assessed as cell killing at 33 uM after 48 hrs using propidium iodide staining by cytofluorometric analysis. The class given is functional, COLO357. An outline of the steps: as §2
The test system of data set [19] is MRP5. The data set is described as follows: Induction of MRP5 expression in human Patu-T cells after 6 months by RT-PCR analysis relative to control. In kind it is cell-based, PaTu 8988t. The settings on record: read-out: FC. A digest of the protocol:
as §4

A short description of data set [20]: Cytotoxicity against human MRP5 knockdown Patu-02 cells assessed as increase of cell death at 10 uM after 48 hrs using propidium iodide staining by cytofluorometric analysis. The class given is functional. An outline of the steps: as §1
Another data set relates to MRP4. Kind of data set: Induction of MRP4 expression in human Patu-T cells after 6 months by RT-PCR analysis relative to control. In kind it is cell-based, PaTu 8988t. The conditions noted are these: read-out: FC. A digest of the protocol:
as §4

Data set [21] can be described thus: Cytotoxicity against human Colo-357 cells expressing MRP5 assessed as cell killing at 10 uM after 48 hrs using propidium iodide staining by cytofluorometric analysis. In kind it is functional, COLO357. A digest of the protocol:
as §2

A further data set concerns PaTu 8988t. The data set is described as follows: Induction of thymidylate synthase expression in human Patu-T cells after 6 months by RT-PCR analysis relative to control. The class given is functional, cell-based. An outline of the steps: as §4
For the next data set, the system named is DAN-G. The data set is described as follows: Cytotoxicity against human DAN-G cells by crystal violet staining. The class given is functional, cell-based. A digest of the protocol:
as §3

Data set [22] is described as follows: Cytotoxicity against human Colo-357 cells assessed as cell killing at 10 uM after 48 hrs using propidium iodide staining by cytofluorometric analysis. In kind it is functional, COLO357. An outline of the steps: as §2
Data set [23] in a line: Cytotoxicity against human Aspc-1 cells by crystal violet staining. The settings on record: ASPC1. In kind it is functional, cell-based. A digest of the protocol:
as §3

Data set [24] in a line: Cytotoxicity against human Patu-02 cells assessed as increase of cell death at 3.3 uM after 48 hrs using propidium iodide staining by cytofluorometric analysis. In kind it is functional. An outline of the steps:
as §1

The nature of data set [25]: Cytotoxicity against human Patu-02 cells by crystal violet staining. The class given is functional, cell-based. An outline of the steps: as §3
Data set [26] in a line: Cytotoxicity against human PANC1 cells by crystal violet staining. In kind it is functional, cell-based. The settings on record: PANC-1. A digest of the protocol:
as §3

Data set [27] can be described thus: Cytotoxicity against human Patu-S cells by crystal violet staining. In kind it is functional, cell-based. An outline of the steps: as §3
Data set [28] in a line: Cytotoxicity against human Colo-357 cells assessed as cell killing at 3 uM after 48 hrs using propidium iodide staining by cytofluorometric analysis. In kind it is functional, COLO357. An outline of the steps:
as §2

Data set [29] can be described thus: Cytotoxicity against human Colo-357 cells expressing MRP5 assessed as cell killing at 1 uM after 48 hrs using propidium iodide staining by cytofluorometric analysis. In kind it is functional, COLO357. A digest of the protocol: as §2

Activity calls are given as the source filed them. No cut-off for these calls is given here.

T1 sequence (O15440 whole entry): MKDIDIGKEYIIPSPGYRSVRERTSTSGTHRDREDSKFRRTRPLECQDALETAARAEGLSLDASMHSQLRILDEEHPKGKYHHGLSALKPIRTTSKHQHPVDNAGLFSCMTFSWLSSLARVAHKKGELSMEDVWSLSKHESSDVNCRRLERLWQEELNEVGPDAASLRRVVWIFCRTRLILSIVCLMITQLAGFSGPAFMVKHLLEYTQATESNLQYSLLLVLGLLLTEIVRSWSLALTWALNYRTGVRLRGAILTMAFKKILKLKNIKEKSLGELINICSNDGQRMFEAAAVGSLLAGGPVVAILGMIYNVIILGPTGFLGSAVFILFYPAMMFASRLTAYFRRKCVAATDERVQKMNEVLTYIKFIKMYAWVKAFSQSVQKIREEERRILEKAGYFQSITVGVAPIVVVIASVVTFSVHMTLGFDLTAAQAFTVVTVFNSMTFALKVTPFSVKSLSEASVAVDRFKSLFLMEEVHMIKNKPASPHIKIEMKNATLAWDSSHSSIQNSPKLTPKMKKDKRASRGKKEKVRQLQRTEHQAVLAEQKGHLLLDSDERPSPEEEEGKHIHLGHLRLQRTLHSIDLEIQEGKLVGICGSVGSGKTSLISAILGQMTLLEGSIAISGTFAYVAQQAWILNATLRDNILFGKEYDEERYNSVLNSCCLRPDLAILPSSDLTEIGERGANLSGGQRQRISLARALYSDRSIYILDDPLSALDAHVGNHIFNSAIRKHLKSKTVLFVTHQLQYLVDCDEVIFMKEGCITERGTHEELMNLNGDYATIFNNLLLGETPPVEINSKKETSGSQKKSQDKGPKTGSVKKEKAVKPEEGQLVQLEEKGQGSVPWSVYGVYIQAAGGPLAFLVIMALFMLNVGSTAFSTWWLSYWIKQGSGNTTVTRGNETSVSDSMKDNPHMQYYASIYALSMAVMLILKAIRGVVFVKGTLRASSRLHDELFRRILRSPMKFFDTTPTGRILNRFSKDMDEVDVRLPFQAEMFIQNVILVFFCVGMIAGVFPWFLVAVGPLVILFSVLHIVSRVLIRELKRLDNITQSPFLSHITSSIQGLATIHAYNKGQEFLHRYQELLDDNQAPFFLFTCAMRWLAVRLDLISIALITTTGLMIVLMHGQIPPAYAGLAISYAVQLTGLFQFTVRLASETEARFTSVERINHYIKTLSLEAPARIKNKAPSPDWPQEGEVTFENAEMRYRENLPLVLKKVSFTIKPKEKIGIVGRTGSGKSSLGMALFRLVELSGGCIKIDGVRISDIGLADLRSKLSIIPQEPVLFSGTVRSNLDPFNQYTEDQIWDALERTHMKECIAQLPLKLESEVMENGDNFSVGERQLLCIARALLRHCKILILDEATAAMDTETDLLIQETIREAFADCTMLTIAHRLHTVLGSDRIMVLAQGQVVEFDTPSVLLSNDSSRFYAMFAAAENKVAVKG

On to `O=c1[nH]cc(F)c(=O)[nH]1` [FLUOROURACIL], for which the Activity was 59.2% in data set [1]; 94% in [3]; 80% in [4]; 66% in [7]; 63% in data set [9]; 31.2% in data set [10]. In addition, the Activity is on record as 27% in data set [11]; 26.4% in data set [12]; “Not Active” in [13]; 36% in data set [16]; 53% in data set [17]; 44.9% in data set [18]. Besides, the Activity in data set [20] was determined as 53%; in data set [21], 39.1%; in [22], 54.6%; in data set [24], 10%; in data set [28], 45.4%; in data set [29], 16.4%. Moreover, the fold induction in the data set with MRP5 [2] amounted to 4.3. The outcome in the data set on COLO357 and in the data set on PaTu 8988t was inactive. In addition, the IC50 in data set [5] was 2050 nM; in data set [8], 2080 nM; in [14], 330 nM; in data set [15] it was 33200 nM; with DAN-G, 4380 nM; in data set [23], 2970 nM. The IC50 in [25] is 3950 nM; in data set [26] it was 3940 nM; in [27] it was 2930 nM. In addition, the “fold change (FC)” value in [6] worked out at 2.1. Besides, the fold induction at 4383 h was 2.4 in the data set with MRP5 [19] and 2.5 with MRP4.

Consider `Nc1ccn([C@@H]2O[C@H](CO)[C@@H](O)C2(F)F)c(=O)n1` [GEMCITABINE], for which the half-maximal inhibitory concentration (IC50) amounted to 0.36 nM in data set [5]; 2.8 nM in [8]; 1.5 nM in data set [14]; 3.4 nM in the data set on DAN-G; 4 nM in [23]; 3.4 nM in data set [25]. In addition, the results for the IC50 in data set [26] and in data set [27] were 1 nM and 3.2 nM, respectively.

`Sc1ncnc2nc[nH]c12` [MERCAPTOPURINE ANHYDROUS]: the IC50 in data set [5] came out at 6120 nM; in [8], 4090 nM; in [14] it was 2630 nM; with DAN-G it was 4060 nM; in data set [23], 2450 nM; in data set [25] it was 9690 nM. For the same molecule, the results for the IC50 in data set [26] and in data set [27] were 6390 nM and 11100 nM, respectively.

Take `Nc1nc2[nH]cnc2c(=S)[nH]1` [THIOGUANINE]: the IC50 in data set [5] is 2090 nM; in data set [8] it was 3430 nM; in data set [14] it was 1280 nM; in the data set with DAN-G, 4320 nM; in data set [23] it was 2800 nM; in [25] it was 2260 nM. Besides, the concentration for half-maximal inhibition (IC50) in data set [26] was 8310 nM; in [27], 2210 nM.
